According to ChEMBL document CHEMBL1140978, “Synthesis and preliminary antibacterial evaluation of simplified thiomarinol analogs” (2009):
Structures can show the parent of a compound that is named as a salt. Activity calls are given as the source filed them. The rule behind the calls is not given here.

How the values were obtained:
Format in all cases: functional
Staphylococcus aureus [1] = assay: Antimicrobial activity against Staphylococcus aureus ATCC 25923 at 0.0172 uM after 17 hrs by disk diffusion assay; details: for zone of inhibition at 0.0172 µM: ATCC 25923, 17 h, read-out: IZ
How it was run: (§1)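 Disk diffusion per CLSI M2-A8. S. aureus grown on trypticase soy agar; five fresh colonies into trypticase soy broth, ~5 h standing at 35 °C, adjusted to A625 0.1 (0.5 McFarland), swabbed onto Mueller–Hinton agar. Compounds in 25% methanol/water, 15 µl loaded on 6 mm paper disks; plates ~17 h at 35 °C; inhibition zones recorded, duplicate plates per strain.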

Staphylococcus aureus [2] = assay: Antimicrobial activity against Staphylococcus aureus ATCC 6538 at 0.0172 uM after 17 hrs by disk diffusion assay; details: for zone of inhibition at 0.0172 µM: ATCC 6538, 17 h, read-out: IZ; how it was run: as §1
Staphylococcus aureus [3] = assay: Antimicrobial activity against Staphylococcus aureus ATCC 25923 at 0.019 uM after 17 hrs by disk diffusion assay; details: ATCC 25923, 17 h, read-out: IZ; how it was run: as §1
Staphylococcus aureus [4] = assay: Antimicrobial activity against Staphylococcus aureus ATCC 6538 at 0.019 uM after 17 hrs by disk diffusion assay; details: ATCC 6538, 17 h, read-out: IZ
How it was run: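 Disk diffusion on Mueller–Hinton agar (broth 2.1% w/v, agar 1.7%), following CLSI M2-A8. Inoculum from five fresh trypticase soy agar colonies grown about 5 h standing at 35 °C in trypticase soy broth, then adjusted to A625 0.1 (0.5 McFarland) and swabbed onto plates. Compounds in 25% methanol/water, 15 µl loaded on 6 mm paper disks. Plates incubated about 17 h at 35 °C, inhibition zones recorded, duplicate plates.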

Staphylococcus aureus [5] = assay: Antimicrobial activity against Staphylococcus aureus ATCC 6538 at 0.0344 uM after 17 hrs by disk diffusion assay; details: ATCC 6538, 17 h, read-out: IZ; how it was run: as §1
Staphylococcus aureus [6] = assay: Antimicrobial activity against Staphylococcus aureus ATCC 6538 at 0.0602 uM after 17 hrs by disk diffusion assay; details: ATCC 6538, 17 h, read-out: IZ; how it was run: as §1
Staphylococcus aureus [7] = assay: Antimicrobial activity against Staphylococcus aureus ATCC 25923 at 0.0602 uM after 17 hrs by disk diffusion assay; details: ATCC 25923, 17 h, read-out: IZ; how it was run: as §1
Staphylococcus aureus [8] = assay: Antimicrobial activity against Staphylococcus aureus ATCC 25923 at 0.00686 uM after 17 hrs by disk diffusion assay; details: ATCC 25923, 17 h, read-out: IZ; how it was run: as §1
Staphylococcus aureus [9] = assay: Antimicrobial activity against Staphylococcus aureus ATCC 6538 at 0.00686 uM after 17 hrs by disk diffusion assay; details: ATCC 6538, 17 h, read-out: IZ; how it was run: as §1

SMILES	Activity (Staphylococcus aureus [1])	Activity (Staphylococcus aureus [2])	zone of inhibition at 0.0172 µM (Staphylococcus aureus [1]) [mm]	zone of inhibition at 0.0172 µM (Staphylococcus aureus [2]) [mm]	other results
C/C(=C1/CCOC1=O)[C@@H](O)[C@@H]1OCC[C@@H](O)[C@H]1O	inactive	inactive			
CC1(C)S[C@@H]2[C@H](NC(=O)Cc3ccccc3)C(=O)N2[C@H]1C(=O)O [PENICILLIN G SODIUM]					zone of inhibition at 0.019 µM (Staphylococcus aureus [3]): 32 mm; zone of inhibition at 0.019 µM (Staphylococcus aureus [4]): 40 mm
CCN(CC)C(=O)/C=C(\C)[C@@H](O)[C@@H]1OC[C@H](C/C=C/[C@@H](C)[C@H](C)O)[C@@H](O)[C@H]1O					zone of inhibition at 0.0344 µM (Staphylococcus aureus [5]): 15 mm
C/C(=C\C(=O)OCCCCCCCC(=O)N[C@H]1CCCNC1=O)[C@@H](O)[C@@H]1OC[C@H](C/C=C/[C@@H](C)[C@H](C)O)[C@@H](O)[C@H]1O [THIOMARINOL H]			10	16	
CCOC(=O)/C=C(\C)[C@@H](O)[C@@H]1OC[C@H](C/C=C/[C@@H](C)[C@H](C)O)[C@@H](O)[C@H]1O			21	22	
COC(=O)/C=C(\C)[C@@H](O)[C@@H]1OC[C@H](C/C=C/[C@@H](C)[C@H](C)O)[C@@H](O)[C@H]1O			13	16	
C/C(=C\C(=O)O)[C@@H](O)[C@@H]1OC[C@H](C/C=C/[C@@H](C)[C@H](C)O)[C@@H](O)[C@H]1O	inactive	inactive			
CCCCCC[C@H]1CO[C@@H]([C@H](O)/C(C)=C/C(=O)OCC)[C@H](O)[C@@H]1O	inactive	inactive			
C/C(=C1\CCOC1=O)[C@@H](O)[C@@H]1OCC[C@@H](O)[C@H]1O	inactive	inactive			
CN(C)[C@@H]1C(O)=C(C(N)=O)C(=O)[C@@]2(O)C(O)=C3C(=O)c4c(O)cccc4[C@@](C)(O)[C@H]3C[C@@H]12 [TETRACYCLINE HYDROCHLORIDE]					zone of inhibition at 0.0602 µM (Staphylococcus aureus [6]): 28 mm; zone of inhibition at 0.0602 µM (Staphylococcus aureus [7]): 29 mm
CN[C@@H]1[C@H](O[C@H]2[C@H](O[C@H]3[C@H](O)[C@@H](O)[C@H](N=C(N)N)[C@@H](O)[C@@H]3N=C(N)N)O[C@@H](C)[C@]2(O)C=O)O[C@@H](CO)[C@H](O)[C@H]1O [STREPTOMYCIN SULFATE]					zone of inhibition at 0.00686 µM (Staphylococcus aureus [8]): 14 mm; zone of inhibition at 0.00686 µM (Staphylococcus aureus [9]): 16 mm
C/C(=C\C(=O)OCCCCCCCCC(=O)O)C[C@@H]1OC[C@H](C[C@H]2O[C@@H]2[C@@H](C)[C@H](C)O)[C@@H](O)[C@H]1O [PSEUDOMONIC ACID A CALCIUM SALT]			26	32	
CCCCNC(=O)/C=C(\C)[C@@H](O)[C@@H]1OC[C@H](C/C=C/[C@@H](C)[C@H](C)O)[C@@H](O)[C@H]1O					zone of inhibition at 0.0344 µM (Staphylococcus aureus [5]): 14 mm
C/C(=C\C(=O)OC(C)C)[C@@H](O)[C@@H]1OC[C@H](C/C=C/[C@@H](C)[C@H](C)O)[C@@H](O)[C@H]1O			21	22	
CCOC(=O)/C=C(\C)[C@@H](O)[C@@H]1OCC[C@@H](O)[C@H]1O	inactive	inactive			
